Consider one compound from article PMC2741613 (Journal of the American Chemical Society, 2009).

One test has as its target T1, VHX (Homo sapiens, UniProt Q9NRW4).
T1 sequence (Q9NRW4 1-184): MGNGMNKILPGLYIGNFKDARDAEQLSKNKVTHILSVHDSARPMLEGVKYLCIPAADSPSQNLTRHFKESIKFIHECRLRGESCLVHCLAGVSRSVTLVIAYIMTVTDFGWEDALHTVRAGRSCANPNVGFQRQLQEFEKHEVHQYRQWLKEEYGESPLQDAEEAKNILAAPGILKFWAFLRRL
The experiment in a line: PTP activity assay with pNPP, VHX. The test is classed as biochemical. The essentials: (§1)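 Reactions started by adding enzyme to mixtures with various pNPP and test-compound concentrations. Rates were fitted with an enzyme-kinetics model for Ki.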

The next test has as its target T2, CD45 (Homo sapiens, UniProt P08575).
T2 sequence (P08575 26-1306): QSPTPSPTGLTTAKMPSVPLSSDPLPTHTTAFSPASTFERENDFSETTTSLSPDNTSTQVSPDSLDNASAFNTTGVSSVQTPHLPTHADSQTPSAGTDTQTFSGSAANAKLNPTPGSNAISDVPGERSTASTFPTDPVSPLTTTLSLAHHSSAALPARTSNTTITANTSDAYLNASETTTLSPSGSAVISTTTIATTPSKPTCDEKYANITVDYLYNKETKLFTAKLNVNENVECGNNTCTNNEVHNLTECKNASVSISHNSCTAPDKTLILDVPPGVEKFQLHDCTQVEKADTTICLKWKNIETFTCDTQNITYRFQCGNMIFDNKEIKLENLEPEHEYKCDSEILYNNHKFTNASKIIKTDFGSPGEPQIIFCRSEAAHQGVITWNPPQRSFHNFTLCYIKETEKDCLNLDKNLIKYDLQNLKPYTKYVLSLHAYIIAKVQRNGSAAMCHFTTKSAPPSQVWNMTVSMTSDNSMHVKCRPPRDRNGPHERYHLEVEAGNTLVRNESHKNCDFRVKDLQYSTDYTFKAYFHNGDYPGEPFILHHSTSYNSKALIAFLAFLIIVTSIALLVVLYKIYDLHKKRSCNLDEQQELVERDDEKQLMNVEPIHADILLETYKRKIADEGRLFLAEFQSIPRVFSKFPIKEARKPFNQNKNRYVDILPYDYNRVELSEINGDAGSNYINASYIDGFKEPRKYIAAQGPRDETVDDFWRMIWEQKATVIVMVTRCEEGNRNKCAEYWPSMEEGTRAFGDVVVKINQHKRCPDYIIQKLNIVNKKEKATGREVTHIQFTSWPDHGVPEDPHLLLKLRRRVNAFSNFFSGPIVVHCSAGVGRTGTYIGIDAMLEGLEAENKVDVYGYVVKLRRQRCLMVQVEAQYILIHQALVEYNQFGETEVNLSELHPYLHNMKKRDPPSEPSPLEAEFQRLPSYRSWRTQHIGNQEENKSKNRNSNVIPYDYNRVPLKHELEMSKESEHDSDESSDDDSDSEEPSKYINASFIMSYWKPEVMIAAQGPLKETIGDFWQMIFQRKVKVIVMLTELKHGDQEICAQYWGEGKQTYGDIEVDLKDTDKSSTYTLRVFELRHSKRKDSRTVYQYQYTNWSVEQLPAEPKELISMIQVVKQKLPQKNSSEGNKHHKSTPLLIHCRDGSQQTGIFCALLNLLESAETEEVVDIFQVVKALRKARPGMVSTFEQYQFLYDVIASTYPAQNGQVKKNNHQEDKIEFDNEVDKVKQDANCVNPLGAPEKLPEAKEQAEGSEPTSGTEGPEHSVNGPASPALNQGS
The experiment in a line: PTP activity assay with pNPP, CD45. The test is classed as biochemical. The essentials:
as §1

In a further test the target is T3, Lyp (Homo sapiens, UniProt Q9Y2R2).
T3 sequence (Q9Y2R2 1-807): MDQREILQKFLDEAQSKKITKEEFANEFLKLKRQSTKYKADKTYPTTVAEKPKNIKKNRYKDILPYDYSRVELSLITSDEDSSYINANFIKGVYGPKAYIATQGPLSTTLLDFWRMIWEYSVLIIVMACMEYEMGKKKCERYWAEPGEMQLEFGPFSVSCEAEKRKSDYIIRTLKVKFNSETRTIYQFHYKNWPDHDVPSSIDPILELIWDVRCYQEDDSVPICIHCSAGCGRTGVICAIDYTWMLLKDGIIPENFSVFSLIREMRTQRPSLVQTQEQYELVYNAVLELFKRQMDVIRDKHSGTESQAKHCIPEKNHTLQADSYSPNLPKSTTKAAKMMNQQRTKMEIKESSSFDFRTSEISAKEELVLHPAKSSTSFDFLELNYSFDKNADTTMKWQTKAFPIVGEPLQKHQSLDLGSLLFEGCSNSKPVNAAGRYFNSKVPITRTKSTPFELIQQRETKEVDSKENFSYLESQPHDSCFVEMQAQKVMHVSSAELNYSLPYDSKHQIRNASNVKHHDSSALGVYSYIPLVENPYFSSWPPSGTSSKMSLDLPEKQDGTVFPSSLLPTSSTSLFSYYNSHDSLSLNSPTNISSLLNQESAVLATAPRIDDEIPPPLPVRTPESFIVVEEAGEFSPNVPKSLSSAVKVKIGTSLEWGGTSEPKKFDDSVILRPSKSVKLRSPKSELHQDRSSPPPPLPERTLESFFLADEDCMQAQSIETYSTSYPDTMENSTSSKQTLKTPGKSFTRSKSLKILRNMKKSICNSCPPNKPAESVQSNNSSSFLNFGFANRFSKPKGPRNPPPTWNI
In words: PTP activity assay with pNPP, Lyp. The format is biochemical.

The test system of test [1] is pSrc527 in PTP1B−/− mouse embryo fibroblast cells. The experiment in a line: Src phosphorylation at Tyr527 in cells. The settings on record: treated for two hours, various concentrations. The test is classed as cell-based. In outline:
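PTP1B−/− mouse embryo fibroblasts at 80% confluence were exposed to test compound for two hours, then lysed and cleared at 15,000 rpm for 10 min. 30 μg total protein run on SDS-PAGE and blotted to PVDF. Probed with anti-pSrc416, anti-pSrc527 and anti-Src antibodies, HRP-conjugated secondaries.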

As to `CCc1ccc(C(=O)NCCCC[C@H](NC(=O)[C@H](Cc2ccc(C(F)(F)P(=O)(O)O)cc2)NC(=O)[C@H](Cc2ccccc2)NC(=O)CO[C@H]2C[C@@H](C)CC[C@@H]2C(C)C)C(N)=O)cc1` [Compound 8], the Ki on VHX, on CD45 and at Lyp was more than 1000 nM in each case. In addition, the “effect on pSrc527 phosphorylation” value in test [1] is “no significant change”.
